Data: ChEMBL document CHEMBL4837197, “A novel Hsp70 inhibitor specifically targeting the cancer-related Hsp70-Bim protein-protein interaction” (Eur J Med Chem, 2021)
Activity calls are given as the source filed them. No cut-off for these calls is given here.

How the values were obtained:
[1] = molecular target: Apoptosis regulator Bcl-2 (Homo sapiens, UniProt P10415); assay: Inhibition of FAM-Bim peptide binding to human Bcl-2 (2 to 206) measured after 30 mins by fluorescence polarization assay
Summary of the method: (§1)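 Fluorescence polarization competition. Serial dilutions of compound added to protein–probe mixture in buffer containing 0.02% sodium azide, incubated 30 min, then polarization read. Control values subtracted. IC50 from the competitive inhibition curve of polarization versus compound concentration.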

[2] = Inhibition of FAM-Bim peptide binding to human Hsp70 NBD (1 to 383) measured after 30 mins by fluorescence polarization assay; summary of the method: as §1
BV-173 [3] = assay: Induction of apoptosis in human BV-173 cells transfected with Bim shRNA assessed as cleaved PARP at 3 uM by Western blot analysis; format: functional, cell-based
Summary of the method: (§2)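 Stable non-silencing, Hsp70 or Bim shRNA BV173 clones treated at 3 µM. Lysed in RIPA with protease/phosphatase inhibitors, 150–250 µg protein resolved by SDS-PAGE, and PARP cleavage detected by immunoblot. n = 3 independent samples.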

BV-173 [4] = assay: Inhibition of Hsp70/Bim protein protein interaction in human BV-173 cells assessed as decrease in Akt expression at 3 uM by Western blot analysis; format: cell-based
Summary of the method: (§3)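 BV173 and KCL22 cells treated at 3 µM, with DMSO as vehicle. Lysed in RIPA with protease/phosphatase inhibitor for 30 min on ice and protein measured by BCA. 150–250 µg resolved by SDS-PAGE and blotted for AKT, pAKT, Raf-1 and pRaf-1, with β-actin loading control.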

KCL-22 [5] = assay: Induction of apoptosis in human KCL-22 cells by AnnexinV-FITC/PI staining based flow cytometric analysis; format: functional, cell-based
Summary of the method: (§4)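 Cells treated with inhibitor for 48 h (DMSO stocks diluted in medium), washed in PBS with 1% bovine calf serum, stained with FITC–Annexin V (1:40) for 10 min in the dark at room temperature, and analysed by flow cytometry. EC50 is the concentration giving 50% apoptosis. Culture conditions: BV173 and KCL22 in RPMI 1640, HEK293 in DMEM, BaF3 in RPMI 1640 with 10 ng/ml mouse IL-3, all with 10% FBS at 37 °C, 5% CO2.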

BV-173 [6] = assay: Induction of apoptosis in human BV-173 cells transfected with Bim shRNA at 3 uM by AnnexinV staining method; format: functional, cell-based
Summary of the method: (§5)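 Stable clones of BV173 carrying non-silencing, Hsp70 or Bim shRNA, treated at 3 µM for 48 h. Apoptosis scored by Annexin V-FITC staining and flow cytometry. n = 3 independent samples, mean ± s.e.m.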

BV-173 [7] = assay: Competitive binding affinity to HSP70 in human BV-173 cell lysate by pull-down/Western blot analysis; format: subcellular
Summary of the method: (§6)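 BV173 cell lysate incubated with biotin-clickable affinity probe, with or without competitor. Probe-bound proteins pulled down on streptavidin/avidin agarose after click reaction. Beads washed with 0.1% SDS and PBS, boiled 15 min in SDS loading buffer. Hsp70, Hsc70 and Mortalin detected by Western blot.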

BV-173 [8] = assay: Inhibition of Hsp70/Bim protein protein interaction in human BV-173 cells assessed as decrease in Raf-1 expression at 3 uM by Western blot analysis; format: cell-based; summary of the method: as §3
BV-173 [9] = assay: Inhibition of Hsp70/Bim protein protein interaction in human BV-173 cell lysate at 1 to 5 uM by co-IP/Western blot analysis; format: subcellular; details: dose 1-5 µM
Summary of the method: (§7)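 BV173 cells treated at 0, 1, 3 and 5 µM. Immunoprecipitated with sepharose beads for 2 h at 4 °C. Hsp70, Bim and Bag3 probed by Western blot with β-actin as loading control.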

KCL-22 [10] = assay: Inhibition of Hsp70/Bim protein protein interaction in human KCL-22 cells assessed as decrease in Akt phosphorylation at 3 uM by Western blot analysis; format: cell-based; summary of the method: as §3
Homo sapiens = organism: Homo sapiens; assay: Inhibition of BimBH3-stimulated human HSP70 ATPase activity
KCL-22 [11] = assay: Inhibition of Hsp70/Bim protein protein interaction in human KCL-22 cells assessed as decrease in Raf-1 expression at 3 uM by Western blot analysis; format: cell-based; summary of the method: as §3
HEK293 = assay: Induction of apoptosis in human HEK293 cells by AnnexinV-FITC/PI staining based flow cytometric analysis; format: cell-based; summary of the method: as §4
BV-173 [12] = assay: Inhibition of Hsp70/Bim protein protein interaction in human BV-173 cells assessed as decrease in Akt phosphorylation at 3 uM by Western blot analysis; format: cell-based; summary of the method: as §3
[13] = Binding affinity to human Hsp70 NBD (1 to 383) assessed as dissociation constant measured by isothermal titration calorimetry assay
Summary of the method: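 ITC: binding isotherms integrated to give enthalpy change against ligand molar ratio, fitted with a one-set-of-sites model. Kd taken from the slope of the central linear part of the fractional saturation curve. Three independent experiments.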

BV-173 [14] = assay: Inhibition of Hsp70/Bim protein protein interaction in human BV-173 cells assessed as decrease in Raf-1 phosphorylation at 3 uM by Western blot analysis; format: cell-based; summary of the method: as §3
BV-173 [15] = assay: Induction of apoptosis in human BV-173 cells by AnnexinV-FITC/PI staining based flow cytometric analysis; format: functional, cell-based; summary of the method: as §4
KCL-22 [16] = assay: Inhibition of Hsp70/Bim protein protein interaction in human KCL-22 cells assessed as decrease in Akt expression at 3 uM by Western blot analysis; format: cell-based; summary of the method: as §3
BV-173 [17] = assay: Induction of apoptosis in human BV-173 cells transfected with Hsp70 shRNA assessed as cleaved PARP at 3 uM by Western blot analysis; format: functional, cell-based; summary of the method: as §2
BV-173 [18] = assay: Inhibition of Hsp70/Bag3 protein protein interaction in human BV-173 cell lysate at 1 to 5 uM by co-IP/Western blot analysis; format: subcellular; details: dose 1-5 µM; summary of the method: as §7
BaF3 = assay: Induction of apoptosis in mouse BaF3 cells by AnnexinV-FITC/PI staining based flow cytometric analysis; format: cell-based; summary of the method: as §4
[19] = molecular target: Stress-70 protein, mitochondrial (Homo sapiens) (UniProt P38646); assay: Competitive binding affinity to Mortalin in human BV-173 cell lysate up to 10 uM by pull-down/Western blot analysis; format: subcellular; details: dose microM <=10; summary of the method: as §6
[20] = molecular target: Heat shock cognate 71 kDa protein (Homo sapiens) (UniProt P11142); assay: Competitive binding affinity to Hsc70 in human BV-173 cell lysate up to 10 uM by pull-down/Western blot analysis; format: subcellular; details: dose microM <=10; summary of the method: as §6
BV-173 [21] = assay: Induction of apoptosis in human BV-173 cells transfected with Hsp70 shRNA at 3 uM by AnnexinV staining method; format: functional, cell-based; summary of the method: as §5
KCL-22 [22] = assay: Inhibition of Hsp70/Bim protein protein interaction in human KCL-22 cells assessed as decrease in Raf-1 phosphorylation at 3 uM by Western blot analysis; format: cell-based; summary of the method: as §3

Sequence of Apoptosis regulator Bcl-2 (P10415 whole entry): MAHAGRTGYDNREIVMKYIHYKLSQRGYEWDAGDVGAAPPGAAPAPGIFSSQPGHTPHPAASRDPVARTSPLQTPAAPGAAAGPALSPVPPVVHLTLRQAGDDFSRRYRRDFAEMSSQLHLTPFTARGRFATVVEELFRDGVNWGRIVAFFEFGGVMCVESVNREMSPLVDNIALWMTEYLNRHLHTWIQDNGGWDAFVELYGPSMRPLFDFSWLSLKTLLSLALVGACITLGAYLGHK
Sequence of Heat shock cognate 71 kDa protein (Homo sapiens) (P11142 2-646 limits assumed): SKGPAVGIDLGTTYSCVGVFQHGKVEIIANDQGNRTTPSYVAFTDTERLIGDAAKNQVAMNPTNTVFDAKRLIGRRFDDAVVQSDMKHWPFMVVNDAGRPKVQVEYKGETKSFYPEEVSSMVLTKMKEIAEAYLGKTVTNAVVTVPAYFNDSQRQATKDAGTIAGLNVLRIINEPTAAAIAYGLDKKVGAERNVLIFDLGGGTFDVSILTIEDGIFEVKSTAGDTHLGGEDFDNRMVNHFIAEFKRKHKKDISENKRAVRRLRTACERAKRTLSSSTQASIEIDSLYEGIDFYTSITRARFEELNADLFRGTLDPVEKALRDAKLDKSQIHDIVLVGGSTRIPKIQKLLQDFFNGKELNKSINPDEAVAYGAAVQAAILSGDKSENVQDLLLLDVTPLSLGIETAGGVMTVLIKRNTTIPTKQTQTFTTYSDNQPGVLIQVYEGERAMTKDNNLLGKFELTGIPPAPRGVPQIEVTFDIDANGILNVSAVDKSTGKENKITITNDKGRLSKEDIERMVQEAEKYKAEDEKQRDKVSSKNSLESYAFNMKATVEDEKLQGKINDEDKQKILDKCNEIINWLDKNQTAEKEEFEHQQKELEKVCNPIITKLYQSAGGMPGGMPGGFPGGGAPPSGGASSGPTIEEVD
Sequence of Stress-70 protein, mitochondrial (Homo sapiens) (P38646 whole entry): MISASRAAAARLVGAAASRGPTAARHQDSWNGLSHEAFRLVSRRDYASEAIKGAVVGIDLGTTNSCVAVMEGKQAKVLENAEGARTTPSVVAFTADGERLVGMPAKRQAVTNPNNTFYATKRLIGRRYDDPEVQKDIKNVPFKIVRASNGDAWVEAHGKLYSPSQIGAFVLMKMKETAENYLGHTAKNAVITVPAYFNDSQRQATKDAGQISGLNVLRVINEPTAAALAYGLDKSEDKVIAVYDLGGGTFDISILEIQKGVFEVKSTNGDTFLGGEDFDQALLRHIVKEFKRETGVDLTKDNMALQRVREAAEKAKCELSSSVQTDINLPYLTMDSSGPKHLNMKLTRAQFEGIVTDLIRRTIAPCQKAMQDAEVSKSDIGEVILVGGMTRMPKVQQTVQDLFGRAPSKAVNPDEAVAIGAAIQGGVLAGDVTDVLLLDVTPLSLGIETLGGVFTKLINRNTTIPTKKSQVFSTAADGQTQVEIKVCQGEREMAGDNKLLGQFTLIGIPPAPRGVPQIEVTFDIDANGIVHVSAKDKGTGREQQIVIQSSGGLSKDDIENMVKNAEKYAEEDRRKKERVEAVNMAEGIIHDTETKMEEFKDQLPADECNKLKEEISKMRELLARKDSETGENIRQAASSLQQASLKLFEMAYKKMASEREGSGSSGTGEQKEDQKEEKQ

SMILES: N#CC1=C(C#N)c2ccc(Sc3ccccc3)c3cccc(c23)C1=O
- IC50 [1]: 1.8 µM
- IC50 [2]: 7.7 µM

SMILES: N#CC1=C(C#N)c2ccc(N3CCSCC3)c3cccc(c23)C1=O
- IC50 [1]: 0.8 µM
- IC50 [2]: > 20 µM

SMILES: N#CC1=C(NCCN2CCOCC2)c2ccc(SC3CCCCC3)c3cccc(c23)C1=O
- Activity (BV-173 [3]): Active
- inhibition (BV-173 [4]): Active
- IC50 [1]: 18.7 µM
- EC50 (KCL-22 [5]): 2.6 µM
- Activity (BV-173 [6]): Active
- Activity (BV-173 [7]): Dose-Dependent Effect
- inhibition (BV-173 [8]): Active
- inhibition (BV-173 [9]): Active
- inhibition (KCL-22 [10]): Active
- inhibition (Homo sapiens): Active
- IC50 [2]: 0.45 µM
- inhibition (KCL-22 [11]): Active
- EC50 (HEK293): > 15 µM
- inhibition (BV-173 [12]): Active
- Kd [13]: 0.96 µM
- inhibition (BV-173 [14]): Active
- EC50 (BV-173 [15]): 1.4 µM
- inhibition (KCL-22 [16]): Active
- Activity (BV-173 [17]): Active
- inhibition (BV-173 [18]): inactive
- EC50 (BaF3): > 15 µM
- Activity [19]: Active
- Activity [20]: Active
- Activity (BV-173 [21]): Active
- inhibition (KCL-22 [22]): Active

SMILES: CCCCNC1=C(C#N)C(=O)c2cccc3c(SC4CCCCC4)ccc1c23
- IC50 [1]: 16 µM
- IC50 [2]: 13.2 µM

SMILES: N#CC1=C(NCCO)c2ccc(SC3CCCCC3)c3cccc(c23)C1=O
- IC50 [1]: 9.6 µM
- IC50 [2]: 0.81 µM

SMILES: N#CC1=C(C#N)c2ccc(Sc3ccc(Br)cc3)c3cccc(c23)C1=O
- IC50 [1]: 0.7 µM
- IC50 [2]: 2.5 µM

SMILES: COc1ccc(Sc2ccc3c4c(cccc24)C(=O)C(C#N)=C3C#N)cc1
- IC50 [1]: 6.1 µM
- IC50 [2]: 4.5 µM

SMILES: N#CC1=C(NCCC(N)=O)c2ccc(SC3CCCCC3)c3cccc(c23)C1=O
- IC50 [1]: 13.5 µM
- IC50 [2]: 1 µM

SMILES: N#CC1=C(C#N)c2ccc(SC3CCCCC3)c3cccc(c23)C1=O
- IC50 [1]: 8.6 µM
- IC50 [2]: 1.7 µM

SMILES: N#CC1=C(C#N)c2ccc(SC3CCCC3)c3cccc(c23)C1=O
- IC50 [1]: 8.4 µM
- IC50 [2]: 3.2 µM

SMILES: CC(C)c1ccc(Sc2ccc3c4c(cccc24)C(=O)C(C#N)=C3C#N)cc1
- IC50 [1]: 2.8 µM
- IC50 [2]: 4.4 µM

SMILES: N#CC1=C(NCC2CCCCC2)c2ccc(SC3CCCCC3)c3cccc(c23)C1=O
- IC50 [1]: 4.8 µM
- IC50 [2]: 8.4 µM

SMILES: N#CC1=C(C#N)c2ccc(NCc3ccccc3)c3cccc(c23)C1=O
- IC50 [1]: 14.8 µM
- IC50 [2]: 18.5 µM

SMILES: N#CC1=C(NCc2ccccc2)c2ccc(SC3CCCCC3)c3cccc(c23)C1=O
- IC50 [1]: 5.2 µM
- IC50 [2]: 10.5 µM

SMILES: N#CC1=C(C#N)c2ccc(NC3CCCCC3)c3cccc(c23)C1=O
- IC50 [1]: > 20 µM
- IC50 [2]: > 20 µM

SMILES: CC1(C)CCC(CN2CCN(c3ccc(C(=O)NS(=O)(=O)c4ccc(NCC5CCOCC5)c([N+](=O)[O-])c4)c(Oc4cnc5[nH]ccc5c4)c3)CC2)=C(c2ccc(Cl)cc2)C1 [VENETOCLAX]
- IC50 [2]: > 20 µM

SMILES: N#CC1=C(C#N)c2ccc(NCCO)c3cccc(c23)C1=O
- IC50 [1]: > 20 µM
- IC50 [2]: 15.2 µM
